Bioassay records from PubChem BioAssay.
MrgX1 agonist: human MrgX1 receptor agonism, primary screen | MrgX1-HEK293 cells, Fluo-4 calcium fluorescence, agonist mode; stronger effect = higher value | B-score at 10 µM | actives 0.44% (n = 310,000);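 active = calcium response B-score plate-corrected fluorescence ratio at least 3 library SD, with starting fluorescence B-score inside 5 SD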
Target sequence (Q96LB2 whole entry, looked up): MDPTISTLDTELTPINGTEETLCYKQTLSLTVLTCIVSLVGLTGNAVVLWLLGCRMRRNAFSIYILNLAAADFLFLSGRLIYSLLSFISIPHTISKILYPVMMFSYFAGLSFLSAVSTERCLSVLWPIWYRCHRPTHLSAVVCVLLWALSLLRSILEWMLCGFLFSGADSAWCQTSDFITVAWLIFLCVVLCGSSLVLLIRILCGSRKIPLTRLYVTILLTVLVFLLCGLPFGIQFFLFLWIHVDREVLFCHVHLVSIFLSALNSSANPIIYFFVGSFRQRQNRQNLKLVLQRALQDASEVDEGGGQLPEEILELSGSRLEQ
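Test system: HEK293 cells stably expressing human MrgX1 receptor; Input: fifteen thousand cells per well; Dosing: compound delivered in addition one of three; Schedule: overnight seeding, then 1 h dark dye loading; Technique: Fluo-4 NW calcium fluorescence; Measure: B-scored fluorescence response ratio; Controls: positive and negative controls per plate.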
RGS4 act: potentiators or activators of RGS4. B-score at 10 µM. HEK293 M3R/inducible RGS4, carbachol calcium flux Fluo4; stronger effect = lower value. actives 0.92% (n = 310,000);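 active = B-score of the integrated calcium signal more than 4 SD below the library mean, with starting fluorescence not abnormally high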;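 note: negative B-score means reduced calcium response which marks RGS4 activation or potentiation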
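Reagent: ECmax carbachol challenge; Test system: M3R-expressing HEK293 line, RGS4 induced by doxycycline; Schedule: overnight RGS4 induction, 30 min dye load 37 °C, 20 min compound RT; Detection: calcium dye Fluo4 fluorescence; Read-out: Agonist-evoked peak-minus-minimum fluorescence over baseline, integrated ratio, B score.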
RGS4 block: inhibitors of human RGS4; P49798; AID 463165; HEK293 M3R/RGS4 inducible, Fluo-4 calcium flux; stronger effect = higher value; triggered by carbachol at its EC20; actives 0.45% (n = 310,000); B-score at 10 µM;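 active = B-score, a plate-corrected calcium signal, over three deviations above library mean, with baseline fluorescence within five deviations of library mean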;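 note: RGS4 expression induced by doxycycline in cells with stable M3 receptor; B-score is computed from the integrated fluorescence ratio over baseline after carbachol; higher B-score means a larger calcium signal and so more RGS4 inhibition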
Target sequence (P49798 whole entry, looked up): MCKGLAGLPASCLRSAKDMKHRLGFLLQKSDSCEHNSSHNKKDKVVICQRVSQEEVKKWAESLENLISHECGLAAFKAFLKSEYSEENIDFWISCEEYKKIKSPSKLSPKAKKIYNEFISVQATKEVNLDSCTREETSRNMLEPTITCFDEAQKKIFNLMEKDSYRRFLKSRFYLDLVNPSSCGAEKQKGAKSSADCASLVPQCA
MrgX1 PAM: human MrgX1 positive allosteric modulation, primary screen; MrgX1-HEK293, Fluo-4 calcium flux, FDSS; stronger effect = higher value; B-score at 10 µM; actives 0.63% (n = 310,000); AID 588675;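 active = plate-corrected calcium response at least 3 library SD above typical, normal starting fluorescence, not activating the receptor alone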;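 note: compound read alongside a low EC10 to EC30 dose of BAM8-22 agonist; peak minus trough fluorescence over baseline measured at the second addition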
MrgX1 antagonist: antagonists of human MrgX1 receptor; Q96LB2; MRGX1-HEK293 calcium flux, Fluo-4, BAM8-22 antagonism; stronger effect = lower value; B-score at 10 µM; actives 1.3% (n = 310,000);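 active = calcium-response B-score plate-corrected more than 3 library SD below zero, starting fluorescence within 5 deviations, no agonist response on first addition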;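 note: peak minus trough fluorescence over baseline after final BAM8-22 challenge near maximal dose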
The depositor's hits bear a star; i = inactive; . = no result shown. The list is not random: actives were taken first. Their share in the collection is about 3.5%.

SMILES	MrgX1 agonist	RGS4 act	RGS4 block	MrgX1 PAM	MrgX1 antagonist
COc1ccc(N2CCN(Cc3cc4c(cc3Br)OCCO4)CC2)cc1	i	-7*	i	i	i
CCCCCCCCCCOC(=O)C[N+](C)(C)C/C=C(/C)Cl	i	i	i	i	-5.3*
Cc1ccccc1-c1nc(CS(=O)CC(=O)NCc2ccccc2)c(C)o1 (stereo not given)	i	i	i	i	i
Cn1c(=O)cc(OCC(=O)NCCCN2CCN(Cc3ccccc3)CC2)c2ccccc21	i	i	i	i	-4.5*
COC(=O)[C@@H](Cc1c[nH]c2ccccc12)NC(=O)c1cc(=O)[nH]c2ccccc12	i	i	i	i	i
CC(C)(C)NC(=O)NC(=O)COC(=O)CNS(=O)(=O)/C=C/c1ccccc1	i	i	i	i	i
O=C(NCC(c1ccc(F)cc1)N1CCOCC1)c1ccco1 (stereo not given)	i	i	i	i	i
O=C(Nc1ccc(CN2CCCCC2)cc1)c1c(F)c(F)c(F)c(F)c1F	i	-7.3*	i	i	i
Cc1cccc(N2C(=O)/C(=C/c3ccccn3)SC2=S)c1	i	i	i	i	i
COc1ccc(NC(=O)c2ccccc2NS(C)(=O)=O)cc1OC	i	i	i	i	i
COCC(=O)n1nc(-c2ccccc2)nc1NCc1ccc(N(C)C)cc1	i	i	i	i	i
O=C(NCCN1C(=O)S/C(=C\c2ccccc2F)C1=O)C1=COCCO1	i	i	i	i	i
Cc1ccc(-n2nc(CN3CCOCC3)c(-c3ccccc3)c2N)c(C)c1	i	i	i	i	i
CCOc1ccc(OCC(=O)OCC(=O)NNC(=O)c2ccc([N+](=O)[O-])cc2)cc1	i	i	i	i	i
CC(C)OCCCNC(=O)C1CC(=O)N(CCc2ccc(F)cc2)C1 (stereo not given)	i	i	i	i	i
CCNc1nc(NCC)nc(SCCOC(=O)c2ccccc2)n1	42*	i	i	i	i
CC(/C=N/NC(=O)c1ccc(Cn2cc([N+](=O)[O-])cn2)o1)=C\c1ccccc1	i	i	i	i	-5.4*
C=CCOc1ccccc1/C=c1\sc2nc(=O)c(C)nn2c1=O	28*	i	i	i	i
COC(=O)C1=C(C)OC(N)=C(C#N)C1c1ccco1 (stereo not given)	i	i	i	i	i
CCCN1C(=O)/C(=C/c2c(NCCCOC(C)C)nc3c(C)cccn3c2=O)SC1=S	i	i	i	i	-10*
Fc1ccc2c(c1)Sc1ccc(Cl)cc1CC2N1CCN(CCC2OCCO2)CC1 (stereo not given)	i	-7.3*	i	i	i
CC1OC(O[C@H]2CC[C@]3(C)C4C=C[C@]56OC[C@@]7(CC[C@@H](C)[C@H](C)C75)[C@H](O)C[C@@]6(C)[C@]4(C)CC[C@H]3C2(C)C)C(OC2OC(CO)C(O)C(O)C2OC2OCC(O)C(O)C2O)C(O)C1O (stereo not given in full)	.	-7.5*	i	.	.
COc1ccc(/C=c2\sc3nc(=O)c(C)nn3c2=O)c(OC)c1	27*	i	i	i	i
CC(=O)N1N=C(c2ccc(NS(C)(=O)=O)cc2)CC1c1ccc2nccnc2c1 (stereo not given)	i	i	i	i	-7.2*
N#C/C(=C\c1ccc2c(c1)OCO2)C(N)=S	i	i	i	7.5*	i
SMILES	MrgX1 agonist	RGS4 act	RGS4 block	MrgX1 PAM	MrgX1 antagonist
CC1CCC(NC(=O)CCNC(=O)c2ccccc2)CC1 (stereo not given)	i	i	i	i	i
CCOC(=O)c1cc2sccc2n1Cc1ccccc1	i	i	i	i	i
COc1cc(/C=C(/C#N)C(=O)NC(C)c2ccccc2)cc(OC)c1O (stereo not given)	59*	i	i	i	i
COc1ccc(/C=C/C(=O)C2CC2)cc1COc1c(C)cccc1C	i	-8.5*	i	i	i
COc1ccc(CN2C3CCCC2CC(NC(=O)Nc2ccccc2)C3)cc1 (stereo not given)	i	i	i	i	i
CC(=O)N1CCOc2ccc(S(=O)(=O)N(C)c3cccc(C)c3)cc21	i	i	i	i	i
COc1ccc(/C=C/C(=O)Nc2ccccc2C)cc1S(=O)(=O)N1CCOCC1	i	i	i	8*	i
CSc1cccc(NC(=O)/C=C/c2ccco2)c1	i	i	i	6.5*	i
O=C(Cc1c[nH]c2ccccc12)N/N=C/c1ccccc1O	i	i	i	i	i
Cc1ccc(C(C)C)c(OCCN(C)C)c1	i	-7.1*	i	i	i
CC/C(=N\N=C1\SC(C)C(=O)N1Cc1ccco1)c1ccccc1 (stereo not given)	i	i	i	12*	i
O=C(CNC(=O)C(c1ccccc1)c1ccccc1)N/N=C/c1ccc(O)cc1O	i	i	i	i	-5.7*
O=C(CNC(=O)C1CCCCC1)Nc1ccccc1	i	i	i	i	i
C#CCN(C)CC/C=C1\c2ccccc2CSc2ccccc21	i	-8.7*	i	i	i
Oc1cc2c(c(Cl)c1O)CCNCC2c1ccccc1 (stereo not given)	i	i	i	i	i
O=C(Nc1nc2c(F)cc(F)cc2s1)c1ccc([N+](=O)[O-])o1	i	i	i	8.6*	i
O=C(NC1CCCCC1)C(c1ccc(F)cc1)N(CCc1ccccc1)C(=O)CN1C(=O)c2ccccc2S1(=O)=O (stereo not given)	i	i	i	i	-8.9*
C=C1CCC2[C@](C)(CO)[C@H](O)CC[C@@]2(C)[C@@H]1C/C=C1\C(=O)OC[C@H]1O (stereo not given in full)	i	i	i	i	i
CC1CC(C)CN(C(=O)c2ccccc2Nc2ccc(SC(F)F)cc2)C1 (stereo not given)	i	-7.4*	i	i	i
COc1ccc(OC)c(NC(=O)CSc2nnc(CNC(=O)c3cccs3)o2)c1	i	i	i	i	i
CN(C)CCCNC(=O)C(=O)NCC1CCCO1 (stereo not given)	i	i	i	i	i
Cn1c(C(=O)Nc2ccc(Cl)cc2)cc2cc(Cl)ccc21	i	i	i	i	i
